Only some compounds are listed: those with a hit (about 1.7% of all), similar ones and a draw of the others.
IDE cell inh – cellular human IDE inhibition; inhibition, % at 5.59 µM; AID 434962; 0.41% of 320,000 active; P14735; HEK cells, FAbetaB cleavage, fluorescence polarization;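 active = percent inhibition above the average of all tested compounds plus 3 SD, set per screening campaign, cut at about 16% in these data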;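 also: IDE supplied by intact live HEK cells; FP after avidin binding of uncleaved biotin substrate so inhibition keeps polarization high; 0% = DMSO wells and 100% = 60 µM reference IDE inhibitor Ii1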
CSN deneddyl inh – blocks human CSN-mediated cullin deneddylation; Q92905; Purified CSN, SCF-Nedd8-OG deneddylation, fluorescence polarization; inhibition, % at 12.5 µM; 0.38% of 360,000 active;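 active = pattern-corrected inhibition above about 35%, with an unprinted fluorescence ratio check between 0.5 and 1.5, limit read from the data, passing the limit was not always enough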;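 also: 0% = enzyme with substrate and 100% = substrate without enzyme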
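Assay system: purified human Csn5 enzyme expressed in HEK293T cells; measure: % inhibition; also added: SCFSkp2-Nedd8OG substrate at 10 nM final; technique: fluorescence polarization; times: reaction 90 min, room temperature; medium: Tris buffer pH 7.5, NaCl, DTT, Tween-20, trehalose, ovalbumin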
IDE act – activators of human insulin-degrading enzyme in cells. AID 493087. 0.073% of 340,000 active. activation, % at 5.96 µM. HEK cells, FAbeta-B cleavage, fluorescence polarization; 0% vehicle, 100% cell-free pure enzyme wells. P14735;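 active = activation above the mean of all tested compounds plus 3 SD, set per screening campaign, cut at about 17% in these data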
HNF4A DNA FP – change in binding of human HNF4 alpha to DNA. P41235. HNF4a-FITC DNA binding, fluorescence polarization, 1 h. activity change, % at 10 µM. 0.3% of 360,000 active. AID 1224865; in the data active = activity change above about 30%, passing the limit was not always enough
TPT1 inh – C. albicans TPT1 enzyme inhibition; 0.81% of 300,000 active; recombinant caTPT1, FP RNA substrate dephosphorylation; AID 1962; inhibition, % at 5 µM;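 active = inhibition above the mean of all tested compounds plus 3 SD, set per screening campaign, cut at about 24% in these data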;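 also: plate controls were DMSO alone for no effect and ferristatin control at 100 nM for full effect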
Rpn11 inh – Rpn11 (human) deubiquitinase inhibition; O00487; inhibition, % at 20 µM; 0.59% of 360,000 active; human 26S proteasome, Ub4-pepOG fluorescence polarization; 20S core pre-blocked with epoxomicin;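 active = inhibition at 20 µM, scaled to each plate's controls, above about 33%, limit read from the data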
Rpn11 inh conf – Rpn11 inhibition confirmation, single concentration. shares compounds with Rpn11 inh. purified human 26S proteasome, Ub4-pepOG fluorescence polarization; proteasome pretreated with epoxomicin. inhibition, % at 20 µM. 29% of 1,900 active. AID 602318
MMP-2 inh – MMP-2 (human) inhibition counter-screen | shares compounds with Rpn11 inh | recombinant MMP-2, FRET peptide cleavage fluorescence | inhibition, % at 20 µM | 4% of 1,900 active | AID 602330;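 also: human MMP-2 activated beforehand with APMA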
Thrombin inh – thrombin (bovine) inhibition counter-screen | shares compounds with Rpn11 inh | bovine thrombin cleavage of Ub4-pepOG, fluorescence polarization | inhibition, % at 20 µM | 13% of 1,900 active;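 active = mean inhibition at least 40% at 20 µM, or signal 3 deviations below plate average, so some actives read negative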;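 also: plate controls were thrombin with DMSO for no effect and buffer wells lacking thrombin for full effect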
Target sequence (P00735 whole entry, looked up): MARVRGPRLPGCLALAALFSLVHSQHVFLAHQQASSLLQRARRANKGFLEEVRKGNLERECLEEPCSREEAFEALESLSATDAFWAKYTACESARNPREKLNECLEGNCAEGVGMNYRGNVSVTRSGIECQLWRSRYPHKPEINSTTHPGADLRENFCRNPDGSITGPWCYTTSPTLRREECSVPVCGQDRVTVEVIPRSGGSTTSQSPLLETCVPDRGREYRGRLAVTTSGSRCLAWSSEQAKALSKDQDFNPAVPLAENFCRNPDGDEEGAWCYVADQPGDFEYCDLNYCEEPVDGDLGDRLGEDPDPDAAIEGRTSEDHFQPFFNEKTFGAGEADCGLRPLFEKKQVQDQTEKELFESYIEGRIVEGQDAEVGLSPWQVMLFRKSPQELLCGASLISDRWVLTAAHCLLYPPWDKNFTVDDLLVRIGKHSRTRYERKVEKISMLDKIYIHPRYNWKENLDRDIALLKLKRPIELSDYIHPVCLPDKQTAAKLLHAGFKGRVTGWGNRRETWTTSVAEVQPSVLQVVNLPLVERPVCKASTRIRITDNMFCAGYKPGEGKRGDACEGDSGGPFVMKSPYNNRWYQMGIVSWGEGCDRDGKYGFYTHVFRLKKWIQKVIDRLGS
The depositor's hits bear a star; nt = no result given; + = active, no number. Rule as the data show it, unless noted: active = inhibition above about 40%; inactive = the rest.

SMILES	IDE cell inh	CSN deneddyl inh	IDE act	HNF4A DNA FP	TPT1 inh	Rpn11 inh	Rpn11 inh conf	MMP-2 inh	Thrombin inh
O=c1[nH]c(=O)n(CCc2ccc(F)cc2)c(O)c1C=NCc1ccc2c(c1)OCO2	-0.6	6.4	4.9	4.2	-1.1	90.3*	17.4	-25.0	-13.8
[O-][n+]1cccc2c(Br)cc(Br)c(O)c21	-0.9	5.2	-1.0	-3.1	1.1	52.7*	-19.6	-8.4	-7.0
CCN1CCc2c(sc(NC(=O)CN3C(=O)c4ccccc4C3=O)c2C(N)=O)C1	12.7	3.1	3.4	-0.5	1.1	5.0	nt	nt	nt
CC(C)CC(N)c1csc(NC(=O)Nc2ccccc2C(C)(C)C)n1 (stereo not given)	nt	-3.2	nt	2.0	nt	5.8	nt	nt	nt
CCOC(=O)C1=C(C)N=c2sc(=Cc3cc(Cl)c(OCC(=O)O)c(OC)c3)c(=O)n2C1c1ccccc1Cl (stereo not given)	nt	23.7	nt	13.4	nt	50.8*	34.4	-20.1	65.2*
Cc1nonc1NC(=O)Nc1cccnc1	1.8	2.7	2.3	-2.1	-3.5	+	0.7	-8.5	-13.6
O=C(c1cc(COc2ccc3c(c2)CCCC3)on1)N1CCCC1	3.0	-3.6	-4.5	-0.7	-1.3	0.4	nt	nt	nt
COCc1c(C(=O)Nc2cccc(S(=O)(=O)N3CCCCC3)c2)oc2ccccc12	7.8	4.7	3.9	1.4	nt	2.6	nt	nt	nt
COc1ccc(-c2ccc3sc4ccccc4c(=O)c3c2)cn1	6.9	4.5	0.8	12.7	-2.5	123.8*	1.9	-10.0	-9.2
CCC(C)NC(=O)C1c2cc(OC)c(OC)cc2C(=O)N(C)C1c1cccs1 (stereo not given)	9.6	2.0	2.5	12.6	0.4	158.3*	-12.3	-24.9	-10.4
CCOC(=O)C1=C(Nc2ccc(Cl)cc2)OCC1=O	-0.8	0.6	8.0	-0.3	0.1	-7.4	nt	nt	nt
COc1ccc(C2CC(c3cccs3)=NN2C(=O)CSC2=NCCS2)cc1 (stereo not given)	4.9	0.7	-0.6	7.9	3.0	80.5*	17.7	-18.3	10.1
O=C(COC(=O)c1ccc(S(=O)(=O)N2CCc3ccccc3C2)cc1)NC1CCS(=O)(=O)C1 (stereo not given)	2.1	1.0	2.0	0.4	0.0	48.6*	-11.9	25.4	-22.4
O=C(Nc1ccccc1Br)c1cc[n+]([O-])cc1	-2.6	2.0	6.2	-0.4	3.5	0.6	nt	nt	nt
COc1ccc(NC(=O)c2ccc(C)cc2Cl)c([N+](=O)[O-])c1	2.9	4.8	0.8	-5.0	1.8	48.0*	-6.1	-25.6	-8.3
CCOc1ccc(C2NC(=O)C(C#N)=C(S)N2c2cccc(C)c2)cc1OC (stereo not given)	-4.9	-1.4	0.9	4.1	-3.5	-0.4	nt	nt	nt
Cc1nn(C)c(Cl)c1S(=O)(=O)N1CCC(CO)(CCc2ccccc2)CC1	-4.1	-6.3	3.3	1.8	1.8	-2.7	nt	nt	nt
CC(C)c1ccc([C@@H]2O[C@H](C)CC3=C2C(=O)OC(C)(C)O3)cc1	nt	-3.5	nt	-3.5	nt	nt	nt	nt	nt
O=[N+]([O-])c1ccc(Nc2c3ccccc3nc3ccccc23)cc1	nt	9.0	-3.0	-1.6	nt	-3.7	nt	nt	nt
C[C@H](O)C#Cc1ccc2c(c1)O[C@@H](CN(C)Cc1ccc(-c3ccccc3)cc1)[C@H](C)CN([C@@H](C)CO)S2(=O)=O	nt	-2.7	nt	5.4	nt	1.2	nt	nt	nt
CS(=O)(=O)C1=NSC2=NC(=O)/C(=C\c3ccc(OC(=O)c4ccco4)c(Br)c3)C(=N)N21	12.8	28.1	-35.9	34.9*	15.8	70.8*	17.0	-5.1	31.6
CCCCn1c(NC(=O)CC)c(C#N)c2nc3ccccc3nc21	-1.7	-0.1	3.2	0.5	3.5	189.4*	38.2	-18.7	-16.9
CC(C)(C)NC(=O)C[C@H]1C[C@H](C(=O)N2CCCCC2)[C@@]2(CCc3ccccc3)c3[nH]c4cc(-c5ccco5)ccc4c3CCN2C1=O	nt	14.5	0.6	19.7	nt	53.0*	10.7	31.8	22.6
O=C(Cc1ccccc1)Nc1cccc(-c2nc3ncccc3o2)c1	-1.2	1.2	-6.9	-1.8	-5.4	-18.4	nt	nt	nt
COc1cccc(/C=N/NC(=O)c2[nH]c(C)c(C(=O)N/N=C/c3cccc(OC)c3)c2C)c1	-5.8	-0.2	-4.7	-1.3	1.7	57.2*	44.8*	-2.0	1.8
SMILES	IDE cell inh	CSN deneddyl inh	IDE act	HNF4A DNA FP	TPT1 inh	Rpn11 inh	Rpn11 inh conf	MMP-2 inh	Thrombin inh
CCc1ccc(O)c(N=Cc2cccc(C)c2O)c1	5.1	9.8	5.8	19.2	2.5	43.7*	43.5*	-21.5	17.8
CC[C@]12c3[nH]c4cc(-c5ccco5)ccc4c3CCN1C(=O)[C@@H](CC(=O)NCC13CC4CC(CC(C4)C1)C3)C[C@@H]2C(=O)N1CCN(C(=O)C2CC2)CC1	nt	7.2	1.3	2.4	nt	26.5	nt	nt	nt
O=C(N=C1SC2CS(=O)(=O)CC2N1Cc1ccc(Cl)cc1)C1CC1 (stereo not given)	-0.5	-0.6	3.0	-2.6	2.5	-0.4	nt	nt	nt
Cn1c(C(=O)NCCN2CCCCCC2)cc2c(=O)n(C)c3ccccc3c21	-0.6	13.5	1.2	20.2	-1.9	83.5*	3.7	-31.6	-7.0
Clc1cccc(Cl)c1C[n+]1cccc2ccccc21	7.6	12.2	5.1	3.8	3.0	28.2	nt	nt	nt
COCCCn1c(=O)/c(=C\c2ccccc2OC(F)F)s/c1=C(/C#N)C(N)=O	0.8	21.6	11.3	-3.9	2.9	49.3*	13.0	-10.7	3.5
CC1CN(S(=O)(=O)c2cccc(C(=O)OC/C(O)=C(\C#N)c3nc4ccccc4[nH]3)c2)CC(C)O1 (stereo not given)	7.8	-3.5	0.2	12.8	7.0	40.0*	6.9	-9.6	4.0
CNc1c(NC(=O)C2CCC(C)CC2)c(=O)oc2ccccc12 (stereo not given)	2.3	1.2	-1.8	-0.8	0.3	3.1	nt	nt	nt
COc1ccccc1Cc1c(-c2ccc(C)cc2)nc2ccc(Br)cn12	nt	99.9*	nt	11.0	nt	48.4*	6.6	-37.2	0.5
c1ccc(-n2nnnc2Sc2ncnc3sc4c(c23)CCCC4)cc1	1.1	0.8	1.2	1.6	-4.5	46.6*	7.0	-18.4	1.3
CCOc1ccccc1Nc1cc(C)c2cccc(C)c2n1	-1.6	2.2	6.4	-1.2	-3.1	2.8	nt	nt	nt
O=C(NCCCCc1ccccc1)c1ccc(F)cc1	2.7	3.5	2.3	-4.8	-2.3	-1.1	nt	nt	nt
CCCCCCCCCCOC(=O)Cn1c(COc2ccc(Cl)cc2)[n+](C)c2ccccc21	-8.0	5.4	16.3	12.9	-4.5	51.6*	49.8*	-5.0	-17.6
O=C(CSc1nnc(-c2ccco2)o1)c1ccc([N+](=O)[O-])cc1	0.5	3.5	nt	8.6	0.3	36.2*	-11.1	-39.0	-22.8
O=C(Nc1ccc(Cl)c(Cl)c1)Nc1nnc(-c2ccncc2)s1	1.7	21.9	13.7	-65.9	2.0	161.0*	21.2	-45.1	12.1
COc1ccc(C2C(C(=O)c3cccs3)=C(O)C(=O)N2CCN2CCOCC2)c(OC)c1 (stereo not given)	5.0	1.1	5.4	-4.1	-1.1	-3.3	nt	nt	nt
O=c1oc(-c2cccs2)nc2sc3c(c12)CCC3	-0.7	2.1	2.4	9.9	-3.0	24.4	nt	nt	nt

Assay outcomes as filed in PubChem.
